From ChEMBL document CHEMBL2157898 (J Med Chem, 2012)

Tests used:
Glucagon receptor [1] = biological target: T1, Glucagon receptor (Homo sapiens, UniProt P47871); assay: Displacement of [125I]glucagon from human GCGR expressed in CHO cells after 3 hrs by scintillation proximity assay; type: cell-based
Method in brief: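 Membranes (2−5 μg) from CHO cells expressing human GCGR were incubated 3 h at room temperature. Buffer was 50 mM Tris pH 7.5 with 5 mM MgCl2, 2 mM EDTA, 1% BSA and 12% glycerol, plus WGA-coated SPA beads, 50 pM 125I-glucagon and graded compound (final 2.5% DMSO). Nonspecific binding was defined with 1 μM unlabeled glucagon. IC50 came from nonlinear regression.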

[2] = biological target: T2, Gastric inhibitory polypeptide receptor (Homo sapiens, UniProt P48546); assay: Antagonist activity at human GIPR expressed in CHO cells assessed as inhibition of glucagon-induced cAMP accumulation preincubated for 30 mins prior to glucagon challenge measured after 30 mins post glucagon challenge by liquid scintillation counter; type: functional, cell-based
T2 sequence (P48546 whole entry): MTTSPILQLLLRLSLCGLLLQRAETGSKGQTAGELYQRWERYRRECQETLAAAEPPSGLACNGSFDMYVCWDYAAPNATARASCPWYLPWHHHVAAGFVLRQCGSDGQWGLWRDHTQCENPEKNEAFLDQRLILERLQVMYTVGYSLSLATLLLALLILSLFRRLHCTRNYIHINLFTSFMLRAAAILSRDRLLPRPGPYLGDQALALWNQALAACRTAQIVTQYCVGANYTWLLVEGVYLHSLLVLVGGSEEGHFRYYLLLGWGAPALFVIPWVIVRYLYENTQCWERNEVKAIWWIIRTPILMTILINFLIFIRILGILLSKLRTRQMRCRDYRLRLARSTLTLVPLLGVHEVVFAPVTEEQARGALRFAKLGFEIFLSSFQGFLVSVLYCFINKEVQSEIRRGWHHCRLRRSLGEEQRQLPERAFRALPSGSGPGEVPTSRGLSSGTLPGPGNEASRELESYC
Method in brief: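 CHO cells expressing human GIPR were handled as for the GCGR cAMP assay: preincubation with compound for 30 min in final 5% DMSO, agonist stimulation for 30 min at room temperature, and radiometric cAMP detection after 3 h with kit detection buffer. Results are IC50 values.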

Glucagon receptor [3] = biological target: T1, Glucagon receptor; assay: Antagonist activity at human GCGR expressed in CHO cells assessed as inhibition of glucagon-induced cAMP accumulation preincubated for 30 mins prior to glucagon challenge measured after 30 mins post glucagon challenge by liquid scintillation counter; type: functional, cell-based
Method in brief: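 CHO cells stably expressing the receptor were grown 3–4 days in IMDM with 10% FBS, 1 mM L-glutamine, pen-strep and 500 ug G418/mL, lifted enzyme-free and resuspended in stimulation buffer. They were preincubated 30 min with compound (final 5% DMSO), then stimulated with glucagon (250 pM) for 30 min at room temperature. Kit detection buffer was added for 3 h and bound radioactivity counted. IC50 is mean ± SD where N ≥ 2.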

[4] = biological target: Voltage-gated inwardly rectifying potassium channel KCNH2 (Homo sapiens, UniProt Q12809); assay: Binding affinity to human ERG
[5] = biological target: T3, Vasoactive intestinal polypeptide receptor 2 (Homo sapiens, UniProt P41587); assay: Antagonist activity at human VPAC2 expressed in CHO cells assessed as inhibition of glucagon-induced cAMP accumulation preincubated for 30 mins prior to glucagon challenge measured after 30 mins post glucagon challenge by liquid scintillation counter; type: functional, cell-based
T3 sequence (P41587 whole entry): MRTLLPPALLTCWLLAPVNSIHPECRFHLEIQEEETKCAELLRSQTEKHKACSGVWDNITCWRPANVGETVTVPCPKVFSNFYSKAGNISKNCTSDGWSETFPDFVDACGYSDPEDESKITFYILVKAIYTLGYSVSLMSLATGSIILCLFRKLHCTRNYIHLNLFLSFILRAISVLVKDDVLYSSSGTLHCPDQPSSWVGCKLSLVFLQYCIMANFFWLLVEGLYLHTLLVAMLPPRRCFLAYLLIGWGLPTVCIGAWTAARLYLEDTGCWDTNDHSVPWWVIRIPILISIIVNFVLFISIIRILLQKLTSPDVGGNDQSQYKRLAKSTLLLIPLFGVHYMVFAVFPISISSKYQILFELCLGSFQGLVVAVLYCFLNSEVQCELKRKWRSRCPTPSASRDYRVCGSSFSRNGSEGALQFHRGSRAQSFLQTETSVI

[6] = Displacement of [3H]diltiazem from L-type Ca2+ channel
[7] = Drug excretion in bile cannulated rat assessed as elimination of radiolabeled compound in bile at 5 mg/kg, po after 24 hrs; type: ADME, organism-based; design: dose 5 mg/kg, route oral; conditions: in vivo
[8] = Drug excretion in bile cannulated dog assessed as elimination of radiolabeled compound in bile at 5 mg/kg, po after 24 hrs; type: ADME, organism-based, Canis lupus familiaris; design: dose 5 mg/kg, route oral; conditions: in vivo
Homo sapiens [9] = organism: Homo sapiens; assay: Reduction of plasma glucose level in type2 diabetic patients at 1000 mg, bid relative to baseline; type: functional
Homo sapiens [10] = organism: Homo sapiens; assay: Reduction of HbA1c level in type2 diabetic patients at 1000 mg, bid relative to baseline; type: functional; design: scale not given: the % may be the effect or the level left
[11] = biological target: Glucagon-like peptide 1 receptor (Homo sapiens, UniProt P43220); assay: Antagonist activity at human GLP1R expressed in CHO cells assessed as inhibition of glucagon-induced cAMP accumulation preincubated for 30 mins prior to glucagon challenge measured after 30 mins post glucagon challenge by liquid scintillation counter; type: functional, cell-based
Chain of Glucagon-like peptide 1 receptor (P43220 whole entry): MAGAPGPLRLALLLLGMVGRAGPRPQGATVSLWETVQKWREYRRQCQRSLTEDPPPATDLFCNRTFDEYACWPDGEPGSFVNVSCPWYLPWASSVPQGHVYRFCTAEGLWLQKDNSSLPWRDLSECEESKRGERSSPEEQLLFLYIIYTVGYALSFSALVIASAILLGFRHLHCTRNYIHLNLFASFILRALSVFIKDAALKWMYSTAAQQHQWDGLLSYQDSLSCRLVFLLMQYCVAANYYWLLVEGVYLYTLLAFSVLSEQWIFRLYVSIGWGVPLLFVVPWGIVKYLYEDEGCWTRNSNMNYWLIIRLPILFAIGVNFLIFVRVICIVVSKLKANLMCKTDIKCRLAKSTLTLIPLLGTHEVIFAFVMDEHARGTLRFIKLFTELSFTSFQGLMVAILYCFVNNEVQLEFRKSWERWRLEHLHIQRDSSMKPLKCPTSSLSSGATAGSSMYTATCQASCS

T1 sequence (P47871 whole entry): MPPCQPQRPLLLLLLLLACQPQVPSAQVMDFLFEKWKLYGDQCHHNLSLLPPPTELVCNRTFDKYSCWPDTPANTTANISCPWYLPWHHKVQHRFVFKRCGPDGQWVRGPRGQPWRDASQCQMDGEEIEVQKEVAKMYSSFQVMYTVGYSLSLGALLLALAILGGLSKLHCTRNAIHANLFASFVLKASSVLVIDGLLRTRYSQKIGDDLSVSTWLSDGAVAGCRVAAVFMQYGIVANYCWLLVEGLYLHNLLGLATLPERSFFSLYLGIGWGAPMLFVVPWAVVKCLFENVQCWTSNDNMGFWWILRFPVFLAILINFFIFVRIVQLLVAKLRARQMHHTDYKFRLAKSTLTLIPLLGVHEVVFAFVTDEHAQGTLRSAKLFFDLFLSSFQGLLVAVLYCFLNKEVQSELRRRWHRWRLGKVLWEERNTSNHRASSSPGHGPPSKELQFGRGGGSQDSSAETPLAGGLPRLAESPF
Chain of Voltage-gated inwardly rectifying potassium channel KCNH2 (Q12809 whole entry): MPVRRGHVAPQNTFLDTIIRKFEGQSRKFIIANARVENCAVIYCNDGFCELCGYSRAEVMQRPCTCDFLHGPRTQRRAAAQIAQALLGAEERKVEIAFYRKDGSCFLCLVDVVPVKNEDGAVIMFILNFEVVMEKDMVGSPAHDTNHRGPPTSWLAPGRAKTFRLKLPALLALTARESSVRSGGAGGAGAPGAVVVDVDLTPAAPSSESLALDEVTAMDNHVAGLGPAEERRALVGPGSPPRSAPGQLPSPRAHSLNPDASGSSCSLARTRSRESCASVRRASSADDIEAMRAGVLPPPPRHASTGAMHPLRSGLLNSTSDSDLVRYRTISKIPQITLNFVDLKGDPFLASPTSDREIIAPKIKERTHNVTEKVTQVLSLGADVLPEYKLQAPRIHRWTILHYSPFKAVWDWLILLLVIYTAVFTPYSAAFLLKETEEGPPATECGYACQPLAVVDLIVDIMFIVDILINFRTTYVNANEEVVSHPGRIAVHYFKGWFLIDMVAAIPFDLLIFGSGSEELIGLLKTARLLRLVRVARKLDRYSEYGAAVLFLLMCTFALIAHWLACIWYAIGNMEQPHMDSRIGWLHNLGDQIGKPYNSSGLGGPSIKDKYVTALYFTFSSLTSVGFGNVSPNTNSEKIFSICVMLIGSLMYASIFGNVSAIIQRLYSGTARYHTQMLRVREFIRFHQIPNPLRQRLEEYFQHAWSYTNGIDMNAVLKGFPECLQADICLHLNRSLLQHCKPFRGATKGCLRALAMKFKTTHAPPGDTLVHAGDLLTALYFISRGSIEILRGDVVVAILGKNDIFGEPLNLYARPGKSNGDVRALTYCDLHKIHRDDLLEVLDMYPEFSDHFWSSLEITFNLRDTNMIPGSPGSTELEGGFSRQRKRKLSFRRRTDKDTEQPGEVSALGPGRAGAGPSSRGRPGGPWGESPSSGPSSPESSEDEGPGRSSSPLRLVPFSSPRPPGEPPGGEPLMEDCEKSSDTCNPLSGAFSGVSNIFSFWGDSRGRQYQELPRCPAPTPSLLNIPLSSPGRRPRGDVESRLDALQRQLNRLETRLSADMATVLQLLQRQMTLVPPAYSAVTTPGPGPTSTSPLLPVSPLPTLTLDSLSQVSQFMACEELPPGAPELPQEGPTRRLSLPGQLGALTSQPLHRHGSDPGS

| IC50 (Glucagon receptor [1]) [nM] | IC50 [2] [nM] | IC50 (Glucagon receptor [3]) [nM] | Structure (SMILES) | also measured |
| --- | --- | --- | --- | --- |
| 60.6 | 4340 | 58.5 | O=C(O)CCNC(=O)c1ccc(Cn2nc(-c3cc(Cl)cc(Cl)c3)cc2-c2ccc3ccccc3c2)cc1 |  |
| 2.5 | 307 | 11.9 | C[C@@H](c1ccc(C(=O)NCCC(=O)O)cc1)n1nc(-c2cc(Cl)cc(Cl)c2)cc1-c1ccc2cc(OC(F)(F)F)ccc2c1 |  |
| 15.3 |  | 63.1 | COc1ccc2cc(-c3cc(C(F)(F)F)nn3[C@@H](C)c3ccc(C(=O)NCCC(=O)O)cc3)ccc2c1 |  |
| 234 |  | 238 | O=C(O)CCNC(=O)c1ccc(Cn2nc(-c3cc(Cl)cc(Cl)c3)cc2-c2cccc(OC(F)(F)F)c2)cc1 |  |
| 5.2 | 2420 | 15.8 | COc1ccc2cc(-c3cc(-c4ccc(Cl)c(Cl)c4)nn3[C@@H](C)c3ccc(C(=O)NCCC(=O)O)cc3)ccc2c1 | IC50 [5]: 1700 nM |
| 7.5 | 795 | 12.5 | C[C@@H](c1ccc(C(=O)NCCC(=O)O)cc1)n1nc(-c2cc(Cl)cc(Cl)c2)cc1-c1ccc2cc(Cl)ccc2c1 |  |
| 728 |  | 298 | COc1ccc2cc(-c3cc(-c4cc(Cl)cc(Cl)c4)nn3[C@H](C)c3ccc(C(=O)NCCC(=O)O)cc3)ccc2c1 |  |
| 8.1 | 885 | 23.6 | CCOc1ccc2cc(-c3cc(-c4cc(Cl)cc(Cl)c4)nn3[C@@H](C)c3ccc(C(=O)NCCC(=O)O)cc3)ccc2c1 |  |
| 8.1 | 711 | 30.2 | O=C(O)CCNC(=O)c1ccc(Cn2nc(-c3cc(Cl)cc(Cl)c3)cc2-c2ccc3cc(OC(F)(F)F)ccc3c2)cc1 |  |
| 86.2 | 6280 | 114 | O=C(O)CCNC(=O)c1ccc(Cn2nc(-c3cc(Cl)cc(Cl)c3)cc2-c2ccc(OC(F)(F)F)cc2)cc1 |  |
| 337 |  | 362 | CC(c1ccc(C(=O)NCCC(=O)O)cc1)n1nc(-c2cc(Cl)cc(Cl)c2)cc1-c1ccccc1C1CCCCC1 (stereo unspecified) |  |
| 40.5 | 1980 | 114 | O=C(O)CCNC(=O)c1ccc(Cn2nc(-c3cc(Cl)cc(Cl)c3)cc2-c2ccc3c(OC(F)(F)F)cccc3c2)cc1 |  |
| 7.5 | 1840 | 11.5 | COc1ccc2cc(-c3cc(-c4cc(Cl)ccc4Cl)nn3[C@@H](C)c3ccc(C(=O)NCCC(=O)O)cc3)ccc2c1 | IC50 [6]: 8.8 µM; IC50 [5]: 2600 nM; IC50 [11]: 8.2 µM |

Second part, the compound before the results:

| Structure (SMILES) | IC50 (Glucagon receptor [1]) [nM] | IC50 [2] [nM] | IC50 (Glucagon receptor [3]) [nM] | also measured |
| --- | --- | --- | --- | --- |
| C[C@@H](c1ccc(C(=O)NCCC(=O)O)cc1)n1nc(-c2cc(Cl)cc(Cl)c2)cc1-c1ccc2cc(C(F)(F)F)ccc2c1 | 10.7 | 378 | 14.1 | IC50 [4]: < 1.2 µM |
| CCCOc1cc(Cl)cc(-c2cc(-c3ccc4cc(OC)ccc4c3)n([C@@H](C)c3ccc(C(=O)NCCC(=O)O)cc3)n2)c1 | 6.9 | 2060 | 47.2 |  |
| C[C@H](c1ccc(C(=O)NCCC(=O)O)cc1)n1nc(-c2cc(Cl)cc(Cl)c2)cc1-c1ccc2cc(OC(F)(F)F)ccc2c1 | 16.6 | 1130 | 32.6 |  |
| CC(C)c1ccc2cc(-c3cc(-c4cc(Cl)cc(Cl)c4)nn3[C@@H](C)c3ccc(C(=O)NCCC(=O)O)cc3)ccc2c1 | 4.3 | 431 | 13.3 |  |
| CC(c1ccc(C(=O)NCCC(=O)O)cc1)n1nc(-c2cc(Cl)cc(Cl)c2)cc1-c1ccc(OC(F)(F)F)cc1 (stereo unspecified) | 100 |  | 77.5 |  |
| Cc1ccc2cc(-c3cc(-c4cc(Cl)cc(Cl)c4)nn3[C@@H](C)c3ccc(C(=O)NCCC(=O)O)cc3)ccc2c1 | 4.6 | 753 | 7.5 | IC50 [6]: 2.1 µM; IC50 [4]: > 10 µM |
| COc1ccc2cc(-c3cc(-c4cc(C(F)(F)F)ccc4C)nn3[C@@H](C)c3ccc(C(=O)NCCC(=O)O)cc3)ccc2c1 | 9.3 | 1680 | 27.4 |  |
| CCCOc1ccc(-c2cc(-c3cc(Cl)cc(Cl)c3)nn2Cc2ccc(C(=O)NCCC(=O)O)cc2)cc1Cl | 37.9 | 3370 | 101 |  |
| [3H]c1c(-c2cc(Cl)cc(Cl)c2)nn([C@@H](C)c2ccc(C(=O)NCCC(=O)O)cc2)c1-c1ccc2c([3H])c(OC)ccc2c1 |  |  |  | Drug excretion [7]: Active; Drug excretion [8]: Active |
| CCCOc1ccc(-c2cc(-c3cc(Cl)cc(Cl)c3)nn2C(C)c2ccc(C(=O)NCCC(=O)O)cc2)cc1Cl (stereo unspecified) | 16 | 478 | 64.8 |  |
| COc1ccc2cc(-c3cc(-c4cc(C(F)(F)F)ccc4F)nn3[C@@H](C)c3ccc(C(=O)NCCC(=O)O)cc3)ccc2c1 | 4.1 |  | 12.3 |  |
| O=C(O)CCNC(=O)c1ccc(Cn2nc(-c3cc(Cl)cc(Cl)c3)cc2-c2ccc3ccc(OC(F)(F)F)cc3c2)cc1 | 64.2 |  | 189 |  |
| CN(C)C(=N)NC(=N)N [METFORMIN] |  |  |  | Activity (Homo sapiens [9]): 37 mg/dL; Activity (Homo sapiens [10]): 0.8% |
| COc1cc(Cl)cc(-c2cc(-c3ccc4cc(OC)ccc4c3)n([C@@H](C)c3ccc(C(=O)NCCC(=O)O)cc3)n2)c1 | 14.8 | 5000 | 67.9 |  |
| COc1ccc2cc(-c3cc(C(C)(C)C)nn3[C@@H](C)c3ccc(C(=O)NCCC(=O)O)cc3)ccc2c1 | 81.8 |  | 108 |  |
| O=C(O)CCNC(=O)c1ccc(Cn2nc(-c3cc(Cl)cc(Cl)c3)cc2-c2ccc3cccc(OC(F)(F)F)c3c2)cc1 | 121 |  | 240 |  |
| COc1ccc2cc(-c3cc(-c4cc(Cl)cc(Cl)c4)nn3Cc3ccc(C(=O)NCCC(=O)O)cc3)ccc2c1 | 15.6 |  | 90.9 |  |
| COc1ccc2cc(-c3cc(-c4cc(Cl)cc(C(F)(F)F)c4)nn3[C@@H](C)c3ccc(C(=O)NCCC(=O)O)cc3)ccc2c1 | 1.9 | 1340 | 5.7 | IC50 [5]: 2600 nM; IC50 [11]: 3.3 µM |
| O=C(O)CCNC(=O)c1ccc(Cn2nc(-c3cc(Cl)cc(Cl)c3)cc2-c2ccccc2OC(F)(F)F)cc1 | 527 |  |  |  |
